Bioassay records (PubChem)
CASP6 VEID inh = human caspase-6 inhibitors, primary screen, biochemical, VEID-R110 fluorescence, single point, set 2 | purified caspase-6, Z-VEID-R110 cleavage fluorescence | AID 686996, 2013 | inhibition, % at 12.5 µM | hit rate 0.53% among 350,000 | P55212;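 active means mean inhibition across replicates at least about 35%, with every replicate also reaching that limit, limit read from the data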;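 further: 0% = median of neutral control wells and 100% = no fluorescence left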
TDP2 absorb = human TDP2 enzyme inhibitors, primary screen, biochemical, epi absorbance, recombinant enzyme | Tyrosyl-DNA phosphodiesterase 2 (Homo sapiens), O95551 | T5PNP hydrolysis, p-nitrophenol absorbance 415 nm | inhibition, % at 12.8 µM | hit rate 0.34% among 370,000 | AID 720702, 2013;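 active means inhibition above the mean of all tested compounds plus 3 SD, set per campaign, cut at about 25% in these data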;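 further: 0% = DMSO with enzyme and 100% = buffer with substrate but no TDP2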
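Assay system: Recombinant human TDP2 | Quantity: 120 nM TDP2 per well | Incubation: 2 h at 37 °C | Signal: Epi absorbance | Evaluation: Percent inhibition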
MBD2 DNA inh = inhibitors of MBD2 binding to methylated DNA, primary screen, biochemical, TR-FRET, DNA-binding domain, human. Methyl-CpG-binding domain protein 2 (Homo sapiens), Q9UBB5. MBD2 binding to methylated oligonucleotide. inhibition, % at 4.4 µM. hit rate 0.31% among 370,000. AID 686964, 2013; in the data active means inhibition above about 13%
UHRF1 binding = UHRF1 methylated DNA binding inhibitors, primary screen, counter-screen for MBD2 inhibitor project, biochemical, TR-FRET, human UHRF1, single concentration; inhibition, % at 4.4 µM; hit rate 0.75% among 370,000; UHRF1 binding to methylated oligo; E3 ubiquitin-protein ligase UHRF1 (Homo sapiens), Q96T88; in the data active means inhibition above about 21%;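 further: UHRF1 SRA domain binding a hemimethylated CpG hairpin DNA probe; 0% = median of test compound wells and 100% = reference inhibitor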
Target sequence (Q96T88 whole entry, looked up, the tested form may be a part): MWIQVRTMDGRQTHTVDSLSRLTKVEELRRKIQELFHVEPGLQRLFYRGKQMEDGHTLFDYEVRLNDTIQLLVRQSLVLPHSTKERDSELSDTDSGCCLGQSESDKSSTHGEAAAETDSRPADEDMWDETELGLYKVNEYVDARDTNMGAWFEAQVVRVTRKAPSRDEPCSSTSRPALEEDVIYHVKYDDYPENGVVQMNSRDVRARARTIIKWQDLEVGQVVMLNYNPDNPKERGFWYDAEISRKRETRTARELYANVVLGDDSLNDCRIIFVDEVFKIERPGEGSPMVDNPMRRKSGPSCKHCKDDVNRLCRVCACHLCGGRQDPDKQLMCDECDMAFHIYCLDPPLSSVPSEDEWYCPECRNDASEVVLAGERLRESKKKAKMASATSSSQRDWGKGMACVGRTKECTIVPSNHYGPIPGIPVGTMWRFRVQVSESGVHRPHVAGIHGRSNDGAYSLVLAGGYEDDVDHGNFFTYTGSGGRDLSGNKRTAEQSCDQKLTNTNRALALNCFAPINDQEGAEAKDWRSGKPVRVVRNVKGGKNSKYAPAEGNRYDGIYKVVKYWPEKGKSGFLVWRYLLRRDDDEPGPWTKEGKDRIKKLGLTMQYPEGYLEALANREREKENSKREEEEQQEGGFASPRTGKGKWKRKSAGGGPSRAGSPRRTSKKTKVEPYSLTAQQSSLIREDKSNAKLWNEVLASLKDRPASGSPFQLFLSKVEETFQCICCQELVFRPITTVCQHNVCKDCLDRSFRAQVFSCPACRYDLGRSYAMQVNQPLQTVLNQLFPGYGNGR
NSD2 HMT inh = NSD2 histone methyltransferase inhibitors, primary screen, biochemical, AlphaScreen, single concentration, set 2 | Histone-lysine N-methyltransferase NSD2 (Homo sapiens), O96028 | NSD2 peptide methylation, 120 min | inhibition, % at 12.5 µM | hit rate 0.54% among 310,000 | AID 743445, 2014; in the data active means inhibition above about 50%
LEDGF integ inh = blockers of LEDGF/p75-dependent integrase strand transfer – biochemical, TR-FRET, high throughput, primary screen; hit rate 0.64% among 370,000; inhibition, % at 3.7 µM; TR-FRET IN-LEDGF/p75 DNA integration, Eu/Cy5; AID 743269, 2014;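 active means inhibition above the screen-wide mean plus 3 SD, cut at about 13% in these data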;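 further: signal is the Cy5 over europium emission ratio at 671 and 618 nm; 0% = plate median of compound wells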
IN multimer act = HIV-1 IN multimer formation enhancers, counter-screen for LEDGF/p75 integration inhibitor project, biochemical, TR-FRET; shares compounds with LEDGF integ inh; TR-FRET HIV-1 integrase multimerization; activation, % at 7.7 µM; hit rate 17% among 2,000; AID 1053131, 2014; in the data active means activation above about 8.9%
TR-FRET interf = TR-FRET optical interference artefacts, confirmation, artefact control for LEDGF/p75-dependent integration inhibitor project, biochemical, HIV-1 IN multimerization | shares compounds with LEDGF integ inh | TR-FRET optical interference counterscreen | inhibition, % at 7.7 µM | 2,000 tested, under 10 active | AID 1053135, 2014;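 active means inhibition above the mean over all tested compounds plus 3 SD, which no compound reached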;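 further: 0% = integrase with antibodies and DMSO and 100% = antibodies without integrase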
IN-LEDGF confirm = inhibitors of HIV-1 IN-LEDGF/p75 DNA integration, confirmation, biochemical, TR-FRET. shares compounds with LEDGF integ inh. hit rate 36% among 2,000. AID 1053136, 2014. inhibition, % at 3.7 µM. TR-FRET LEDGF/p75-dependent HIV-1 integration; in the data active means inhibition above about 14%
Active calls of the source: *; · = no result given. A selection: hits, their analogues and other compounds. The true share with any hit is near 1.8%.

SMILES | CASP6 VEID inh | TDP2 absorb | MBD2 DNA inh | UHRF1 binding | NSD2 HMT inh | LEDGF integ inh | IN multimer act | TR-FRET interf | IN-LEDGF confirm
O=C(NCc1ccco1)c1c2c(nc3ccccc13)CCC2 | · | 12.9 | 8.1 | 18.2 | -3.0 | 27.8* | 3.5 | -17.7 | 23.6*
C[C@H]1CN([C@@H](C)CO)C(=O)c2cc(NC(=O)C3CC3)ccc2O[C@@H]1CN(C)Cc1ccc2c(c1)OCO2 | -2.7 | · | · | · | · | · | · | · | ·
O=P(O)(O)COc1ccccc1P(=O)(c1ccccc1)c1ccccc1 | · | 7.0 | -2.6 | -0.3 | -3.9 | 19.0* | -2.5 | 12.6 | 0.1
CCCn1nc(C(=O)Nc2nc(-c3ccccn3)cs2)c2ccccc2c1=O | -0.1 | -0.5 | 8.0 | -4.2 | 1.1 | -1.2 | · | · | ·
O=C(Nc1ccccc1)N[C@H]1CC[C@@H](CCNS(=O)(=O)c2ccccc2F)O[C@H]1CO | -0.7 | · | · | · | · | · | · | · | ·
COc1cc(/C=C(\C#N)c2nc3ccccc3[nH]2)cc(OC)c1O | 3.6 | 0.2 | -3.1 | -10.3 | 12.7 | 15.8* | 7.6 | -38.4 | 2.2
Cc1ccc(C)c(Nc2ccc(C(=O)NCCc3ccccc3)cn2)c1 | 1.3 | 6.6 | -3.1 | -1.3 | -0.5 | 37.2* | 1.1 | -5.3 | 8.6
C[C@@H]1CN([C@@H](C)CO)C(=O)Cc2cc(NC(=O)Nc3cccc4ccccc34)ccc2O[C@H]1CN(C)C(=O)Nc1ccc(F)cc1 | -2.8 | · | · | · | · | · | · | · | ·
COc1ccc(NC(=O)Nc2ccc3c(c2)CC(=O)N([C@H](C)CO)C[C@H](C)[C@@H](CN(C)C)O3)cc1 | -3.3 | · | · | · | · | · | · | · | ·
CC(=O)Nc1ccc2c(COC(=O)CC3Sc4ccccc4NC3=O)cc(=O)oc2c1 (stereo not drawn) | 7.8 | 8.7 | 6.3 | 15.5 | 5.1 | 13.9* | 21.1* | -106.6 | 13.8*
CN(C)c1ccc(-c2[nH][nH]c(=O)c2NC(=O)c2ccc3ccccc3n2)cc1 | 9.1 | 90.4* | 8.4 | 16.9 | · | 30.5* | 6.5 | -23.0 | 19.2*
C[C@@H]1CN([C@@H](C)CO)C(=O)c2cc(NC(=O)c3ccncc3)ccc2O[C@@H](C)CCCCO[C@@H]1CN(C)C(=O)C1CCCCC1 | 0.3 | · | · | · | · | · | · | · | ·
c1cn2cc(-c3ccc(CN4CCOCC4)cc3)ccc2n1 | -6.7 | 1.9 | -3.9 | -0.2 | -2.3 | 88.9* | 1.2 | -4.3 | -1.4
COc1ccc(Cl)cc1N(CC(=O)Nc1cccc(SC)c1)S(C)(=O)=O | 3.3 | -7.5 | -5.5 | 5.7 | -5.6 | 40.1* | -0.6 | 3.1 | -2.8
Oc1cccc(Nc2ccccc2)c1 | -5.0 | 2.8 | -0.1 | -1.1 | · | 16.2* | 25.7* | -83.3 | 0.7
C[C@H]1CN([C@@H](C)CO)C(=O)c2cc(NS(=O)(=O)c3ccccc3)ccc2O[C@H]1CN(C)C(=O)Nc1ccccc1 | -1.0 | · | · | · | · | · | · | · | ·
NCCCCCNC(=O)/C=N\O | · | 2.2 | 5.7 | 1.2 | 4.2 | 34.4* | -0.8 | 4.0 | -7.8
COC(=O)c1ccc(NC(=S)N2CCN(Cc3ccccc3Cl)CC2)cc1 | -0.1 | -9.7 | 0.2 | 1.1 | -1.9 | 75.6* | 0.3 | -1.4 | -10.2
CC(C)NC(=O)C(Cc1ccccc1)N1C(=O)c2ccccc2C1=O (stereo not drawn) | · | -22.8 | 0.7 | 4.4 | 0.3 | 2.5 | · | · | ·
CCOc1ccc2c(c1)C(C)=CC(C)(C)N2C(=O)Nc1ccccc1F | 11.3 | 34.1* | -13.8 | -1.8 | 65.4* | 21.6* | 4.2 | -21.5 | 1.3
O=C(NCC(F)(F)F)[C@@H]1[C@@H](CO)[C@@H]2Cn3c(cccc3=O)[C@@H]2N1C(=O)C1CCC1 | 1.9 | · | · | · | · | · | · | · | ·
COc1ccc(S(=O)(=O)N(C)C[C@H]2OCCCC[C@@H](C)Oc3ccc(NS(C)(=O)=O)cc3C(=O)N([C@H](C)CO)C[C@H]2C)cc1 | 0.9 | · | · | · | · | · | · | · | ·
O=C(C1CC1)N1CC(=O)N2[C@H](C1)[C@H](c1ccc(Br)cc1)[C@@H]2CO | 1.4 | · | · | · | · | · | · | · | ·
COc1ccc(CCC(=O)Nc2ccc(C)c(S(=O)(=O)N(C)C)c2)cc1OC | · | -9.0 | -2.9 | 0.6 | -1.3 | 1.5 | · | · | ·
O=[N+]([O-])c1cc(Br)c(O)c(C=Nc2ccc(N3CCOCC3)cc2)c1 | 12.3 | 20.9 | -4.9 | 0.3 | 3.1 | 25.5* | 8.9* | -31.8 | 15.0*
SMILES | CASP6 VEID inh | TDP2 absorb | MBD2 DNA inh | UHRF1 binding | NSD2 HMT inh | LEDGF integ inh | IN multimer act | TR-FRET interf | IN-LEDGF confirm
Cc1c2ccccc2nc2c(F)c(NCCO)c(F)c(F)c12 | · | 13.2 | -9.7 | -16.3 | 2.9 | 13.5* | 5.4 | -18.9 | 3.0
O=C(O)c1c2c(nc3ccc(S(=O)(=O)N4CCC(C(=O)NCc5ccccc5)CC4)cc13)CCCC2 | 18.8 | -3.2 | -1.1 | -0.2 | 1.9 | 0.8 | · | · | ·
CCOC(=O)c1cc(CNC(=O)c2c(C)oc3c2CCCC3)c(C)o1 | 5.8 | -13.7 | -2.4 | 1.2 | 3.5 | -2.5 | · | · | ·
Cc1cnc(C=NNC(N)=S)c2cccc(N)c12 | 66.4* | 15.2 | -3.8 | 11.0 | 36.6 | 16.5* | 19.6* | -98.5 | 61.0*
Cc1ccc(C(=O)NCC(=O)OC2CCCCC2=O)cc1C (stereo not drawn) | 0.2 | 6.9 | 2.0 | 0.4 | 0.8 | -2.2 | · | · | ·
CCOc1cccc(=O)c2c(C)n(Cc3ccco3)c(C)c12 | · | -5.1 | 0.3 | 1.9 | 1.6 | 31.0* | 1.0 | -4.8 | 12.8
COc1ccc(C(C(=O)NC(C)(C)C)N(C(=O)CCC(=O)Nc2cc(C)on2)c2cc(C)cc(C)c2)cc1 (stereo not drawn) | 1.8 | 8.1 | -0.3 | -2.8 | 14.1 | -0.1 | · | · | ·
CCOC(=O)c1ccc(Nc2cnc3ccccc3n2)cc1 | -0.8 | -14.6 | 3.8 | 2.7 | -2.3 | 5.0 | · | · | ·
Cc1ccc(O)c(-c2[nH]ncc2C(=O)c2ccc(Br)cc2)c1 | -2.7 | -6.7 | 7.6 | 2.4 | 1.3 | 13.6* | -0.7 | 3.5 | -5.3
O=C(CN1CCN(c2ccc(Cl)cc2)CC1)Nc1cccc(F)c1 | · | -5.9 | -2.7 | -0.8 | · | 32.2* | 0.2 | -1.0 | -4.4
Cc1c(O)ccc(C(=O)CN2CCN(c3ccccc3F)CC2)c1O | · | · | · | · | -0.2 | · | · | · | ·
